Assay [1] has as its system HepG2. The experiment in a line: Induction of human ApoA1 gene expression in stably transfected human HepG2 cells coexpressing luciferase reporter gene after 18 hrs by luminescence assay. Format: functional, cell-based.
Assay [2] concerns HepG2. The experiment in a line: Induction of human LDL-R gene expression in stably transfected human HepG2 cells coexpressing luciferase reporter gene at 0.001 to 10 uM after 18 hrs by luminescence assay. Format: functional, cell-based. Put shortly:
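Selectivity counter-screen run in parallel under the same conditions as the ApoA1 reporter: HepG2 cells stably carrying an LDL-receptor promoter–luciferase reporter, 18 h with or without compound in 0.5% DMSO, then Bright Glo luminescence read after 10 min.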

The test system of assay [3] is HepG2. The experiment in a line: Induction of human ApoA1 gene expression in stably transfected human HepG2 cells coexpressing luciferase reporter gene at 1 uM after 18 hrs by luminescence assay relative to control. Format: functional.
The target of a further assay is CREB-binding protein (Homo sapiens, UniProt Q92793). The experiment in a line: Binding affinity to CREBBP by isothermal titration calorimetric analysis. A general note: ITC needs no label: the signal is the heat of the interaction.
Chain of CREB-binding protein (Q92793 whole entry, the tested form may be a part): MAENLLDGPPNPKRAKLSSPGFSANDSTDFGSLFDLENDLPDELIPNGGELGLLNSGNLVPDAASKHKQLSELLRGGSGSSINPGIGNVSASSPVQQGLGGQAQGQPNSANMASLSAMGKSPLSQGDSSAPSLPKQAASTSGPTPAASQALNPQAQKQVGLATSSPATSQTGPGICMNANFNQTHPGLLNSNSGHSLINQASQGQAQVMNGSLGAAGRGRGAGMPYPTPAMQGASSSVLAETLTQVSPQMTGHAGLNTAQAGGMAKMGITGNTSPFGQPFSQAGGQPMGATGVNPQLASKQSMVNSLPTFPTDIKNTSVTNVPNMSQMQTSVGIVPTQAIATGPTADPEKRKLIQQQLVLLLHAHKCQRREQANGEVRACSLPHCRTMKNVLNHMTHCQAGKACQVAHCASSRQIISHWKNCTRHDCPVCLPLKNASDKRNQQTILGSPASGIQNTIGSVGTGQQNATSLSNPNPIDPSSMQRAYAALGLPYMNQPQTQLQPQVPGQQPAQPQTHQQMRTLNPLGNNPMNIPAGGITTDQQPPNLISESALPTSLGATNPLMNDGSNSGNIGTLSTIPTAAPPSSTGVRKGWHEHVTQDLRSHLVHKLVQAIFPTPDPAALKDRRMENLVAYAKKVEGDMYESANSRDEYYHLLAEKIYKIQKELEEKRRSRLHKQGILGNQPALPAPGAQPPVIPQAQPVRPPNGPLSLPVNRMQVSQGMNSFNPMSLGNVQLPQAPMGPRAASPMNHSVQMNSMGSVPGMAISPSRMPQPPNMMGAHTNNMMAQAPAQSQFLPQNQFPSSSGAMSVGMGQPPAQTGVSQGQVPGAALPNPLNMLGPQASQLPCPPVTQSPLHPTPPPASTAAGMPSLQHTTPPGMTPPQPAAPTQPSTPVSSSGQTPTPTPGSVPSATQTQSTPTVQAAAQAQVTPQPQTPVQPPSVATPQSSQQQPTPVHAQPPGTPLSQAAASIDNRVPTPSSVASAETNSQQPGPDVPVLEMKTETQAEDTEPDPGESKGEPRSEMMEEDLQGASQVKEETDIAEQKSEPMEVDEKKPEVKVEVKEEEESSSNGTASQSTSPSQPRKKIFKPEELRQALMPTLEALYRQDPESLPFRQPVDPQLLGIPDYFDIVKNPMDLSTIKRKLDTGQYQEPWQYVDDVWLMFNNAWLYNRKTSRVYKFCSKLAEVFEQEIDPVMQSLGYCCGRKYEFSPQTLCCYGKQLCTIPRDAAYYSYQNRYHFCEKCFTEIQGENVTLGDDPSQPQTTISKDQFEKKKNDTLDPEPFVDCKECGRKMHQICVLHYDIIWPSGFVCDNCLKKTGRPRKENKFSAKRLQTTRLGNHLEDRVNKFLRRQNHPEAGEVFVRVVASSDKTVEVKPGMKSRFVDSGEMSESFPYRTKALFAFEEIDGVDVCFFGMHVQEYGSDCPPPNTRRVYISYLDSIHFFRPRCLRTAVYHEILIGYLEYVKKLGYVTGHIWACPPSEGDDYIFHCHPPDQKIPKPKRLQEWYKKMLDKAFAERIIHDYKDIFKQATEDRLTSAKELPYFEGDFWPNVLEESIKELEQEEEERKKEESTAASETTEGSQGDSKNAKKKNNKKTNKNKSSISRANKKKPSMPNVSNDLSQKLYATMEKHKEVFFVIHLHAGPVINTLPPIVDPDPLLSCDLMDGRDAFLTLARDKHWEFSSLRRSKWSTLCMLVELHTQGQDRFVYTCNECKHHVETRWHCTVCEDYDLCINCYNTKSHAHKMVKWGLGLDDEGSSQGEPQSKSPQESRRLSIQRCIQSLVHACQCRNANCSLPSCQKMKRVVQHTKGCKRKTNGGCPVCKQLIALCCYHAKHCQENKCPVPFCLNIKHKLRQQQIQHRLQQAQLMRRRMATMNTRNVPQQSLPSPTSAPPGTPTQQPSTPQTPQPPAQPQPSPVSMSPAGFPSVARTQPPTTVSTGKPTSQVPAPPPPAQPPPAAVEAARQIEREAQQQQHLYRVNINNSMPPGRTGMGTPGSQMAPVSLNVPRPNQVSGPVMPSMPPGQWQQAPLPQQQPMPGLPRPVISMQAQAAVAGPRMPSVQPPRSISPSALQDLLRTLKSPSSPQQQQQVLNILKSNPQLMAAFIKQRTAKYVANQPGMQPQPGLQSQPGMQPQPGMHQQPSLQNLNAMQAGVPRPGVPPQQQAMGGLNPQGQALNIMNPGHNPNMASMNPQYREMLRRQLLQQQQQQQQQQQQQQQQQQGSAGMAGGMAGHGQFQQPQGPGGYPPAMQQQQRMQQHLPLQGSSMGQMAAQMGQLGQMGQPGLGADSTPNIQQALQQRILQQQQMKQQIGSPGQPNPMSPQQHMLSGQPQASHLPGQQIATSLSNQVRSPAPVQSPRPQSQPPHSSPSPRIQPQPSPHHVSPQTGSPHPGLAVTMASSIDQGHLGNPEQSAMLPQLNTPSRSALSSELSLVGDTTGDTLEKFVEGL
Assay [4] concerns the target T1, ATPase family AAA domain-containing protein 2 (Homo sapiens, UniProt Q6PL18).
T1 sequence (Q6PL18 whole entry): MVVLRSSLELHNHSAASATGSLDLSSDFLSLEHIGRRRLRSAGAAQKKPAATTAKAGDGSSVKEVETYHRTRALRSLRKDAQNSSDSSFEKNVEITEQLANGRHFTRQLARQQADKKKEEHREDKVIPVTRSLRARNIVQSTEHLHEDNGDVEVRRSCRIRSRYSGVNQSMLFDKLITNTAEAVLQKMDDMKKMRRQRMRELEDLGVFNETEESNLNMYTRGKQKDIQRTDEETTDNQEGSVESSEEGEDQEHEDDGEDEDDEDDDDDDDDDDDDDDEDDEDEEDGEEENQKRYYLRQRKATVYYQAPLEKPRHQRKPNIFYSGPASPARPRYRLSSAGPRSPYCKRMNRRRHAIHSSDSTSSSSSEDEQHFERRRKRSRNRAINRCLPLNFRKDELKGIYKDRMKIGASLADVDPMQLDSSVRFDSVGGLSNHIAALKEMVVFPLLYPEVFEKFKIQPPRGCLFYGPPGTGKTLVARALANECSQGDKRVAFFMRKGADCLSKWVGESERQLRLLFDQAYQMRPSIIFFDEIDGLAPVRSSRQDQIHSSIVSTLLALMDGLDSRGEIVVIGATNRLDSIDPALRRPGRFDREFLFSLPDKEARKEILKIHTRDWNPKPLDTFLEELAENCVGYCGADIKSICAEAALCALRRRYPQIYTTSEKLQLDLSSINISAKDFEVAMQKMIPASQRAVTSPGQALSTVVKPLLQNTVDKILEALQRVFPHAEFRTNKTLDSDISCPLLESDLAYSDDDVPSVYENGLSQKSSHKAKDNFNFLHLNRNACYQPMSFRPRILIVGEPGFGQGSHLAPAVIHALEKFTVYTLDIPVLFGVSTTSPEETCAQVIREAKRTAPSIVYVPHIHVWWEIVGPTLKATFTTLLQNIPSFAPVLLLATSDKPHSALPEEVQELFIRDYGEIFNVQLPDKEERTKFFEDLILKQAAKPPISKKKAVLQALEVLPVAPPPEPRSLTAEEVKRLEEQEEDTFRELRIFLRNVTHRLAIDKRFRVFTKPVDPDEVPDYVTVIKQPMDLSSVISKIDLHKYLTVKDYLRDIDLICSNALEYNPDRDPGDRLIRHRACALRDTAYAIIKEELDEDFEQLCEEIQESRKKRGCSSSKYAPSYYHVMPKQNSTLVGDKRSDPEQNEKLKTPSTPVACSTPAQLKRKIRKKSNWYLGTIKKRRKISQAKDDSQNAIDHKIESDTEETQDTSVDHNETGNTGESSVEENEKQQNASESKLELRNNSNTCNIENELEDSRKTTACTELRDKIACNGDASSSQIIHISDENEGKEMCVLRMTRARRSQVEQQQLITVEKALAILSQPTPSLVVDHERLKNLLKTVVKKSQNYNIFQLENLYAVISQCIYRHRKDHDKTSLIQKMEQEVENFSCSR
The experiment in a line: Binding affinity to ATAD2 by isothermal titration calorimetric analysis.

The test system of assay [5] is HepG2. The experiment in a line: Induction of human ApoA1 gene expression in stably transfected human HepG2 cells coexpressing luciferase reporter gene after 18 hrs by luminescence assay relative to control. Format: functional. A general note: In a reporter assay the amount or activity of a reporter protein is the signal.
The subject of assay [6] is HepG2. The experiment in a line: Induction of human ApoA1 gene expression in stably transfected human HepG2 cells coexpressing luciferase reporter gene at 0.001 to 10 uM after 18 hrs by luminescence assay. Format: functional, cell-based. Put shortly: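 HepG2 cells stably carrying an ApoA1 promoter–luciferase reporter were incubated 18 h with or without freshly diluted compound in 0.5% DMSO. Bright Glo reagent was then added, and luminescence was read after 10 min with substrate.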

In assay [7] the test system is HepG2. The experiment in a line: Induction of human ApoA1 protein synthesis in human HepG2 cells assessed as neosynthesised radiolabeled protein secretion after 6 hrs by SDS PAGE analysis in presence of [35S]methionine. Format: functional, cell-based. In outline:
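Confluent HepG2 cells were exposed to compound for 48 h in BME with 1% FCS. Compound was re-added in Met/Cys-depleted RPMI-1640 containing 35S-methionine for 6 h at 37 °C. Secreted labelled proteins were separated on 5–12% SDS-PAGE, and ApoA1 was quantified by phosphorimaging.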

Activity calls are given as the source filed them. The calls are words filed in the database; no cut-off is given here.

Consider three compounds from ChEMBL document CHEMBL2150880, “Discovery and characterization of small molecule inhibitors of the BET family bromodomains” (J Med Chem, 2011).

Consider `Cc1nnc2n1-c1ccccc1C(c1ccccc1)=NC2NC(=O)OCc1ccccc1` (configuration not stated), for which the Activity result with HepG2 [1] is “Dose-dependent effect”. Also, the EC50 in the assay on HepG2 [1] (HepG2, 18 h) amounted to 0.44 µM. Further, the result in the assay with HepG2 [2] was inactive. The “fold change (FC)” value with HepG2 [3] is given as 3; in the assay on HepG2 [5] it was 4.5. For the same compound, the dissociation constant (Kd) (at CREB-binding protein; in assay [4]) was greater than 50 µM throughout.
For the compound `CCNC(=O)C[C@H]1N=C(c2ccc(Cl)cc2)c2cc(OC)ccc2-n2c(C)nnc21`, the outcome in the assay on HepG2 [2] and in the assay on HepG2 [6] was inactive.
Take `CCNC(=O)C[C@@H]1N=C(c2ccc(Cl)cc2)c2cc(OC)ccc2-n2c(C)nnc21`: the Activity result with HepG2 [1] is “Dose-dependent effect”. In addition, the outcome in the assay on HepG2 [2] was inactive. The result in the assay on HepG2 [7] was Active.

Broadly, the EC50 is the concentration needed to bring the measured effect to its halfway point. For orientation: Kd means the constant that tells how readily two partners part at equilibrium.
